H69AR growth 86K – growth inhibitors of human H69AR lung tumor cells; H69AR lung tumor viability, ATP luminescence, 72 h; stronger effect = lower value; viability, % at 10 µM; 6% of 85,000 active;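 active = viability at or below 40%; inactive = viability above 40%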;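 also: multidrug resistant small cell line overexpressing MRP-1 efflux transporter; 100% = mean luminescence of untreated control wells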
HUVEC prolif 384 – blocks proliferation of human endothelial cells; AID 648; viability, % at 10 µM (by protocol); HUVEC proliferation, CellTiter-Glo luminescence, 72 h; stronger effect = lower value; 1.1% of 86,000 active;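 active = viability at or below 30%; inactive = viability above 30%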;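 also: 100% = median luminescence of DMSO-only cell control wells on each plate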
Ecoli WT expand – E. coli BW25113 growth inhibition, expanded screen; 0.15% of 98,000 active; AID 710; growth inhibition, % at 100 µM; OD600 absorbance;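 active = growth inhibition above about 50% at one test dose, limit read from the data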;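 also: growth measured after 20 h incubation at 37 °C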
Lung fibro prol – blocks proliferation of human lung fibroblasts; LL 47 human lung fibroblast viability, ATP luminescence; stronger effect = lower value; viability, % at 10 µM; 1.1% of 85,000 active;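 active = viability at or below 50% in the single dose screen; inactive = viability above 50%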;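 also: compound exposure lasted 72 h before the ATP readout; 100% = median luminescence of untreated cell-only wells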
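material = human LL 47 lung fibroblast cells | dosing = compounds added from tenfold dosing solution, 0.1% DMSO final | timing = overnight cell rest, 72 h compound treatment at 37 °C | measured by = CellTiter-Glo luminescence measuring cellular ATP | evaluation = % viability versus median cells-only luminescence | control set = cell-only wells, no compound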
Jurkat tox 60K – cytotoxicity toward Jurkat cells. Jurkat E6.1 viability, ATP luminescence, 48 h. inhibition, % at 4 µM. 1.2% of 56,000 active;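 active = inhibition above the mean inhibition of all tested compounds plus 3 SD, cut at about 28% in these data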
tolC growth inh – E. coli tolC mutant growth inhibition | growth inhibition, % at 10 µM (by protocol) | 2.2% of 65,000 active | E. coli BW25113 tolC mutant growth, OD615;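 active = growth inhibition at or above a cutoff equal to the mean over every tested compound plus 3 SD, cut at about 60% in these data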;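 also: growth measured after 20 h incubation at 37 °C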
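Test system: tolC-deleted E. coli BW25113; medium: LB with kanamycin 50 µg/mL; compound: single-point testing at 10 µM; incubation: 20 h compound exposure of bacteria at 37 °C; signal: OD at 615 nm; evaluation: growth inhibition in percent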
An asterisk follows results filed as active; · = no result given. Only some compounds are listed: those with a hit (about 6.4% of all), similar ones and a draw of the others.

SMILES | H69AR growth 86K | HUVEC prolif 384 | Ecoli WT expand | Lung fibro prol | Jurkat tox 60K | tolC growth inh
Cc1ccc2c(C)c(C(=O)N(Cc3cccs3)C3CCS(=O)(=O)C3)oc2c1 (configuration not stated) | 81 | 74 | -12 | 90 | · | ·
COCCN1CCn2c(nc3cc(NC(=O)NC4CCCCC4)ccc32)C1 | 91 | 90 | -7 | 90 | -7 | -9
CCc1ccc2[nH]c3nc(SCC(=O)NNC(=O)c4ccc(C(C)(C)C)cc4)nnc3c2c1 | · | · | -4 | · | · | ·
Cc1cc2n(n1)C(c1ccc3c(c1)OCO3)Nc1c(C)cccc1-2 (configuration not stated) | 96 | 93 | 0 | 91 | -1 | 71*
Cc1ccc(OCC(=O)Nc2cccc(-c3nnc(-c4ccccc4)o3)c2)c(C)c1 | 43 | 80 | · | 105 | · | ·
O=C(CSc1nc2[nH]ncc2c(=O)n1-c1ccccc1)c1ccc2c(c1)OCCO2 | 17* | 56 | -6 | 89 | -4 | 19
COc1ccccc1N1CCN(C(=O)CSc2ncccc2-c2nc3ccccc3[nH]2)CC1 | 45 | 101 | -12 | 90 | · | 2
c1ccc2c(c1)CCN(c1nc3cc4c(cc3s1)OCCO4)C2 | · | · | -7 | · | 7 | 65*
O=C(c1ccc(Cl)cc1)c1c[nH]c(C(=O)C(Cl)(Cl)Cl)c1 | 2.4* | 49 | 6 | 44* | · | ·
CC1CCN(c2oc(-c3ccccc3Cl)nc2C#N)CC1 | 84 | 91 | 3 | 96 | · | 6
Cc1ccc(OCC(=O)Nc2ccc(O)c(-c3nc4ccccc4o3)c2)cc1 | 13* | 3.0* | 1 | 54 | -10 | -12
CCOC(=O)c1c(NC(=O)CC)sc(C(C)=O)c1C | 82 | 103 | 5 | 103 | 1 | 5
Cc1cccc(-n2nnc(C(=O)NC3CCCc4ccccc43)c2N)c1 (configuration not stated) | 19* | 67 | -5 | 94 | 12 | 50
CC(O)CN1C(=O)C(CC(=O)Nc2ccc(Cl)cc2)SC1=Nc1ccccc1 (configuration not stated) | 39* | 66 | 9 | 92 | · | 23
CC(C)(C)Sc1nc(O)cc(=O)[nH]1 | 107 | 89 | -4 | 94 | -2 | -26
O=C(O)C1C2C=CC3(CN(Cc4ccccn4)C(=O)C13)O2 (configuration not stated) | 93 | 103 | 1 | 104 | 6 | 30
COc1ccc2c(C)nc(Nc3nc(C)cc(=O)[nH]3)nc2c1 | 23* | 2.6* | · | 8.6* | -1 | 39
CCOc1ccc(C(=O)Nc2cc(C)c3c(=O)oc4ccccc4c3n2)cc1 | 19* | 26* | -9 | 69 | -5 | 5
c1ccc(N2CCN(Cc3cn4cccnc4n3)CC2)cc1 | 101 | 94 | 14 | 97 | -5 | -5
O=C(CCSc1nc(-c2ccco2)cc(C(F)(F)F)n1)N1CCN(c2ccccn2)CC1 | 97 | 80 | -27 | 100 | 4 | 60
COCCN1C(=O)c2oc3cc(C)c(C)cc3c(=O)c2C1c1cccc(O)c1 (configuration not stated) | 92 | 105 | · | 107 | 5 | 9
COc1ccc(-c2ccc(C#N)c(SCC(=O)Nc3sc4c(c3C#N)CCC4)n2)cc1OC | 1.0* | 8.7* | 0 | 68 | · | ·
CCCCn1c2c(c(=N)c3c1CCC3)CCC2 | 87 | 79 | 8 | 79 | 69* | 16
CCN1CCCC1CNC(=O)c1cc2c(-c3ccc(Cl)cc3)nn(C)c2s1 (configuration not stated) | 2.1* | 1.7* | 11 | 11* | 13 | 32
Cc1ccc(NC(=O)c2sc3nc[nH]c(=O)c3c2C)c(C)c1 | · | · | -10 | · | · | ·
SMILES | H69AR growth 86K | HUVEC prolif 384 | Ecoli WT expand | Lung fibro prol | Jurkat tox 60K | tolC growth inh
Cc1cc(NC(=O)CN2CCN(c3ccccc3F)CC2)nc2c1c(=O)oc1ccccc12 | 34* | 53 | · | 91 | 1 | -4
Cc1csc(NC(=O)c2nc(-c3ccccc3)n(-c3ccccc3)n2)n1 | 26* | 102 | -6 | · | -3 | 1
Cc1ccccc1N=C(NOCc1ccc(Cl)cc1Cl)c1nonc1N | 9.2* | 86 | -15 | 79 | · | ·
CCOc1ccccc1NC(=O)CCSc1nc2n[nH]c(C)c2c(=N)n1-c1ccccc1Cl | 6.5* | 52 | -15 | 56 | · | -4
O=c1cc(CN2CCN(Cc3ccccc3)CC2)c2cc(Cl)ccc2o1 | 105 | 98 | 3 | 96 | -5 | 13
Cc1cc(NC(=O)c2c(F)cccc2F)n(-c2nc3ccccc3[nH]2)n1 | 36* | 72 | -7 | 85 | · | ·
CCCCCCCn1ccc(=N)cc1 | 60 | 68 | 12 | 84 | · | ·
COc1ccc2nc(N3CCC(C)CC3)c(C#N)cc2c1 | 94 | 105 | 5 | 104 | -3 | 97*
Cc1cccc(-n2nnc(C(=O)NCc3ccccc3)c2N)c1 | 99 | 93 | 0 | 98 | 16 | -5

Screening data deposited in PubChem by several laboratories.
